Data published in PubChem BioAssay AID522 (The Scripps Research Institute Molecular Screening Center, 2006).
The whole screen tested about 65,000 compounds, of which about 1,200 (1.8%) were called active. Only a selection was taken, and actives are over-represented in it overall. Unmarked numbers belong to inactive results.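 The calls were made as follows: active = activation above the mean activation of all tested compounds plus 3 SD (cut at about 50% in these data); inactive = the rest.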

Molecular target: Steroidogenic factor 1 (Homo sapiens) (UniProt Q13285)
Experiment: SF-1 ligand-binding domain transactivation enhancers – cell-based, CHO-K1, Gal4-SF-1 LBD, luciferase luminescence, primary screen (AID 522)
Settings: CHO-K1 Gal4-SF-1 LBD luciferase reporter; at 10 µM; stronger effect = higher value; % increase over DMSO SF-1-specific signal
How it was run: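 Material: Gal4–SF-1 LBD one-hybrid luciferase reporter in CHO-K1 cells | Amount: 4,000 cells per well | Compound dosing: 10 µM single point, 1% DMSO | Schedule: 20 h compound treatment, 37 °C | Measured by: SteadyLite luciferase luminescence | Evaluation: Percent activation versus DMSO | Control set: DMSO-treated SF-1-transfected cells as negative, DMSO-treated mock-transfected cells lacking SF-1 as background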

Sequence of Steroidogenic factor 1 (Homo sapiens) (Q13285 whole entry, looked up, the tested form may be a part): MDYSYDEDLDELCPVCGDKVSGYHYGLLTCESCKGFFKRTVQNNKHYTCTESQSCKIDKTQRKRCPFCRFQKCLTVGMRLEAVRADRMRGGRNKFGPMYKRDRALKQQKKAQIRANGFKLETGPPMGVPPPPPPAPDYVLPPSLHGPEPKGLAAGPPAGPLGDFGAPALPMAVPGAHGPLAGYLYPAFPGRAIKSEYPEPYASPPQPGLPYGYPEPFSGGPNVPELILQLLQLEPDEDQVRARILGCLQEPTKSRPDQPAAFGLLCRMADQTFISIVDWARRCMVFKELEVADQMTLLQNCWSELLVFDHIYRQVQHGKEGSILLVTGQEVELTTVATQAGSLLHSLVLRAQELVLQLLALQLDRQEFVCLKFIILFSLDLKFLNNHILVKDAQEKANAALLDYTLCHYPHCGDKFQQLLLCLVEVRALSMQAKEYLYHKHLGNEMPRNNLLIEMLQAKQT

Structure (SMILES) | activation
COC(=O)c1ccc(NC(=O)c2ccco2)cc1 | 85.3% (active)
CC(C)c1ccc(NC(=O)NC2CCCCC2)cc1 | 100% (active)
CC(C)NS(=O)(=O)c1ccc(NC(=O)c2cccnc2)cc1 | 33.9%
CCOc1cccc(NC(=O)C2CCCN(S(=O)(=O)c3ccc(OC)cc3)C2)c1 (stereo not drawn) | 0.1%
Cn1c2c(c(=O)n(C)c1=O)C(c1ccc(O)cc1)Nc1ccccc1O2 (stereo not drawn) | -0.7%
COc1ccc(NC(=O)C2CCCN(S(=O)(=O)c3cccc4cccnc34)C2)cc1 (stereo not drawn) | 5.1%
CCN(CC(=O)Nc1ccc2c(c1)OCCO2)Cc1cc(=O)oc2cc(C)c(C)cc12 | -19.6%
Cc1ccsc1-c1nc(CSCC(=O)NCCN2CCCC2)c(C)o1 | 3.6%
CC(C)Cn1c(CCC(=O)O)ccc1-c1cccs1 | 2.5%
CCc1nnc(NC(=O)CSc2nnc(COc3ccc(C#N)cc3)n2-c2ccccc2)s1 | 0.6%
Cc1occc1C(=O)Nc1nnc(-c2ccncc2)s1 | 20.4%
CCCCC(CCC(=O)Nc1ccc(C(=O)OCC)cc1)C(=O)O (stereo not drawn) | -8.4%
COc1ccc(OCc2ccc(-c3nc4ccccc4c(=O)n3N)o2)cc1 | 59% (active)
O=C(NCCCN1CCOCC1)c1cc(-c2ccc(Cl)cc2)on1 | -2.4%
CCOC(=O)c1sc(=S)n2c1[nH]c(=O)c1ccc(C(=O)OC)cc12 | -7.4%
O=C(NCc1ccccn1)c1cc2ccccc2oc1=O | 12.4%
Cc1occc1C(=O)N1CCCc2ccccc21 | -7.2%
CCN(CC)S(=O)(=O)c1cc(C(=O)Nc2ccccn2)ccc1C | 49.3%
O=C(c1c(Cl)nc2sccn12)N1CCCc2ccccc21 | 4.7%
COc1ccccc1-c1cc(C(=O)N2CCCCC2)no1 | 82.1% (active)
CC(=O)Nc1ccn(Cc2c(F)cccc2Cl)n1 | 42.1%
COc1ccccc1N1CCN(C(=O)c2cc(-c3ccc(Br)cc3)on2)CC1 | 3.2%
COc1ccc(CNC(=O)c2c(C)cc(=O)oc2C)cc1OC | 7.4%
CCc1ccccc1NC1c2ccccc2C(=O)N1c1cccnc1 (stereo not drawn) | -5.1%

Structure (SMILES) | activation
COc1cc(-c2nc(-c3ccncc3)no2)cc(OC)c1OC | -2.5%
O=C(c1cc(-c2ccccc2O)on1)N1CCCC1 | 20.3%
O=C(NCc1ccccc1)C1C(=O)N(Cc2ccccc2)C(=O)C1C1(O)CCCC1 (stereo not drawn) | -4.5%
COc1ccc(C2C(C(=O)Nc3ccccc3OC)=C(C)Nc3nnnn32)c(OC)c1 (stereo not drawn) | -6.7%
COC(=O)c1ccc(Oc2nc(NC(C)C)nc(SC)n2)cc1 | 2.8%
Clc1cccc(Cl)c1Cn1nnc(-c2cccs2)n1 | 50.8% (active)
Cc1ccc(Cc2nc(-c3cccc(C)c3)no2)cc1 | 53.9% (active)
CCCCCOC(=O)NCCOC(=O)Nc1ccc(C(=O)OCC)cc1 | -12.6%
CCCC(=O)N=c1sc2cccc(F)c2n1C | 17.9%
Cc1ccc(C(=O)NC2CC(C)(C)NC(C)(C)C2)c(C)c1 | 4.3%
CCC(=O)Nc1cccc(NC(=O)c2cccnc2)c1 | -0.4%
O=C(O)CSCc1nc2ccccc2s1 | 15.5%
O=C(Nc1ccc(Cl)cc1)c1ccsn1 | 73.5% (active)
CCS(=O)(=O)N1CCCC(C(=O)NCCCN(C)Cc2ccccc2)C1 (stereo not drawn) | -14.4%
COc1ccc(-c2cc(C(=O)NC(C(=O)O)C(C)C)c(C)o2)cc1OC (stereo not drawn) | 56.5% (active)
CCC1=C/C(=C\c2ccc3c(c2)OCO3)C(=O)S1 | 0.1%
CCOc1ccccc1NC(=O)Nc1cc(OC)ccc1OC | -10%
Cc1cc(Br)ccc1NC(=O)C1CCCO1 (stereo not drawn) | -10.5%
Cc1ccc(C(=O)CSc2nc3ccccc3c(=O)n2N)o1 | 32.8%
Cc1cc(C)nc(N2CCN(c3ncnc4c3oc3ccccc34)CC2)n1 | -8.8%
Cc1nc2c(c(=O)n1Cc1ccco1)c1nc3ccccc3nc1n2Cc1ccccc1 | -2.3%
CC(=O)Cc1nsc(NC(=O)c2csc3c2CCCC3)n1 | 18%
COc1ccc2c(c1)CCc1c(C(=O)N3CCCC3)noc1-2 | 55.3% (active)
Cc1nnc(Sc2nc3c(c(=O)[nH]c(=O)n3C)n2Cc2ccccc2)s1 | -15%
